Results taken from ChEMBL document CHEMBL1649122, “Abc1p is a multidrug efflux transporter that tips the balance in favor of innate azole resistance in Candida krusei” (2009).
The source made the active and inactive calls. No cut-off for these calls is given here.

Columns and labels:
Conditions in all cases: Pichia kudriavzevii
[1] = target: ATP binding cassette transporter Abc1p (Issatchenkia orientalis) (UniProt Q09GQ4); experiment: Inhibition of Candida krusei ABC1 expressed in Saccharomyces cerevisiae isolate ADdelta at 22 nM
[2] = target: ATP binding cassette transporter Abc1p (Issatchenkia orientalis) (UniProt Q09GQ4); experiment: Inhibition of Candida krusei ABC1 expressed in Saccharomyces cerevisiae isolate ADdelta at 46 nM
Method in brief: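 Agarose disk-diffusion test of S. cerevisiae AD overexpressing C. krusei Abc1p, with the parent AD strain as comparison. Cells were pregrown from YPD overnight into CSM to mid-log at 30°C. They were seeded at OD600 0.008 in CSM with 0.6% agarose, overlaid on CSM agar (pH 7.0). Paper disks carrying set nmol amounts of xenobiotic were applied, and plates were incubated at 30°C for 48 h before reading growth inhibition zones.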

[3] = target: ATP binding cassette transporter Abc1p (Issatchenkia orientalis) (UniProt Q09GQ4); experiment: Inhibition of Candida krusei ABC1 expressed in Saccharomyces cerevisiae isolate ADdelta at 2 nM
[4] = target: ATP binding cassette transporter Abc1p (Issatchenkia orientalis) (UniProt Q09GQ4); experiment: Inhibition of Candida krusei Abc1g expressed in Saccharomyces cerevisiae isolate ADdelta assessed as reduction of itraconazole MIC at 2.5 ug/ml after 48 hrs by checkerboard susceptibility assay
Method in brief: (§1)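 Checkerboard liquid microdilution in CSM (pH 7.0). FLC or ITC MICs of AD/CkABC1g or C. krusei B2399 were measured across a range of milbemycin concentrations. Interaction was expressed as fractional inhibitory concentration index (FICI).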

[5] = target: ATP binding cassette transporter Abc1p (Issatchenkia orientalis) (UniProt Q09GQ4); experiment: Inhibition of Candida krusei IF011 Abc1p assessed as reduction of itraconazole MIC at 1 ug after 48 hrs by agarose diffusion assay
[6] = target: ATP binding cassette transporter Abc1p (Issatchenkia orientalis) (UniProt Q09GQ4); experiment: Inhibition of Candida krusei Abc1p expressed in Saccharomyces cerevisiae isolate AD assessed as reduction of itraconazole MIC at 1 ug after 48 hrs by agarose diffusion assay
[7] = target: ATP binding cassette transporter Abc1p (Issatchenkia orientalis) (UniProt Q09GQ4); experiment: Inhibition of Candida krusei B2399 Abc1p assessed as reduction of itraconazole MIC at 2.5 ug/ml after 48 hrs by checkerboard susceptibility assay; method in brief: as §1
[8] = target: ATP binding cassette transporter Abc1p (Issatchenkia orientalis) (UniProt Q09GQ4); experiment: Inhibition of Candida krusei B2399 Abc1p assessed as reduction of fluconazole MIC at 2.5 ug/ml after 48 hrs by checkerboard susceptibility assay; method in brief: as §1
[9] = target: ATP binding cassette transporter Abc1p (Issatchenkia orientalis) (UniProt Q09GQ4); experiment: Inhibition of Candida krusei Abc1g expressed in Saccharomyces cerevisiae isolate ADdelta assessed as reduction of fluconazole MIC at 2.5 ug/ml after 48 hrs by checkerboard susceptibility assay; method in brief: as §1
[10] = target: ATP binding cassette transporter Abc1p (Issatchenkia orientalis) (UniProt Q09GQ4); experiment: Inhibition of Candida krusei B2399 Abc1p assessed as reduction of itraconazole MIC at 1 ug after 48 hrs by agarose diffusion assay

Question: For NYSTATIN, which Activity [1] is on record?
Answer: inactive

Question: How did the Activity [2] turn out when CN(C/C=C/C#CC(C)(C)C)Cc1cccc2ccccc12 was run?
Answer: inactive

Question: C/C=C/C/C=C/CCC(=O)[C@H]1O[C@H]1C(N)=O was tested. Which Activity [3] did it give?
Answer: Active

Question: How did the Activity [4] turn out when C/C=C(\C)C(=O)OCC1=C[C@H]2C(=O)O[C@H]3C[C@@H](C/C=C(\C)C[C@@H](C)/C=C/C=C4\CO[C@H]([C@@H]1O)[C@@]42O)O[C@@]1(CC[C@H](C)[C@@H](C)O1)C3 was run?
Answer: Active

Question: And the Activity [5]?
Answer: Active

Question: What about the Activity [6] of the same compound?
Answer: Active

Question: What about the MIC [7] of the same compound?
Answer: 0.125 µg/mL

Question: What about the MIC [8] of the same compound?
Answer: 64 µg/mL

Question: What about the Activity [9] of the same compound?
Answer: Active

Question: What about the Activity [10] of the same compound?
Answer: Active
